# Results of several laboratories.
# Each line is one published result; the experiments were not run side by side.
# Organism: Leishmania donovani
# Observed: parasite growth
Structure (SMILES),test,test system,setting,quantity,result
COc1cc(NC(C)CCCNC(=S)NCCCC(C)Nc2cc(OC)cc3ccc(C(C)(C)C)nc23)c2nc(C(C)(C)C)ccc2c1.Cl.Cl (stereo not drawn),resazurin,,promastigote,IC90,20 to 31 µg/mL
CCCCCCCC/C=C\CCCCCCCCCCCCOP(=O)([O-])OCC[N+](C)(C)C,resazurin,,"50 µM, 72 h, promastigote",inhibition,108%
COc1ccccc1-c1n[nH]c2nc(N[C@H]3CC[C@H](NS(=O)(=O)CCCOCCOCCN)CC3)ncc12,,,amastigote,EC50,4210 nM
c1ccc(CN2CCN(c3nc(-c4ccccn4)nc4ccccc34)CC2)cc1,imaging,THP-1,"intracellular, amastigote",IC50,2600 nM
COc1ccccc1-c1n[nH]c2nc(N[C@H]3CC[C@H](NS(=O)(=O)CCCOCCOCCNC(=O)OC(C)(C)C)CC3)ncc12,,,amastigote,EC50,1360 nM
CCCCCCCCCCCCCCCCOP(=O)([O-])OCC[N+](C)(C)C,resazurin,,"25 µM, 72 h, promastigote",inhibition,100%
C[C@@H]1[C@H](O)[C@@H](C)/C=C/C=C/C=C/C=C/C=C/C=C/C=C/[C@H](O[C@@H]2O[C@H](C)[C@@H](O)[C@H](N)[C@@H]2O)C[C@@H]2O[C@](O)(C[C@@H](O)C[C@@H](O)[C@H](O)CC[C@@H](O)C[C@@H](O)CC(=O)O[C@H]1C)C[C@H](O)[C@H]2C(=O)O,resazurin,,"72 h, promastigote",IC90,1.8 µg/mL
C[C@@H]1[C@H](O)[C@@H](C)/C=C/C=C/C=C/C=C/C=C/C=C/C=C/[C@H](O[C@@H]2O[C@H](C)[C@@H](O)[C@H](N)[C@@H]2O)C[C@@H]2O[C@](O)(C[C@@H](O)C[C@@H](O)[C@H](O)CC[C@@H](O)C[C@@H](O)CC(=O)O[C@H]1C)C[C@H](O)[C@H]2C(=O)O,MTT,,"48 h, amastigote",IC90,1800 nM
COc1ccccc1-c1n[nH]c2nc(NC3CCN(C(=O)Cc4ccc(OCCOCCNC(=O)OC(C)(C)C)cc4)CC3)ncc12,,,amastigote,EC50,4200 nM
c1ccc(-c2nc(N3CCCC3)c3ccccc3n2)nc1,,THP-1,"intracellular, amastigote",IC50,2500 nM
COc1ccccc1-c1n[nH]c2nc(NC3CCN(C(=O)Cc4ccc(OCCOCCN)cc4)CC3)ncc12,,THP-1,"intracellular, amastigote",EC50,26700 nM
COc1cc(NC(C)CCCNC(=S)NCCCC(C)Nc2cc(OC)cc3cccnc23)c2ncccc2c1.Cl.Cl (stereo not drawn),resazurin,,promastigote,IC50,4 to 9 µg/mL
